# Measurements gathered from unrelated publications.
# Compare with care: the assays were run in different laboratories.
# Target: Mitogen-activated protein kinase kinase kinase 20 (MAP3K20, Homo sapiens, UniProt Q9NYL2)
Structure (SMILES),test,conditions,remaining binding
C[C@@H](c1ccc(-n2cnc3c(N)ncnc32)cc1)N1CCc2nn(C)c(Cc3ccccc3)c2C1=O,"binding, competition with immobilised ligand",0.1 µM,58%
Cc1cnc(Nc2ccc(C(=O)N3CCC(N4CCCC4)CC3)cc2)nc1-c1cc2ccccc2s1,"binding, competition with immobilised ligand",1 µM,43%
COc1ncc2cc3ccccc3nc2c1C#N,"cell-free assay, competition with immobilised ligand",5 µM,80%
C[C@H]1CCN(c2nccc(-c3cnn4ncccc34)n2)C1,binding,1 µM,97%
O=C(NCCCN1CCOCC1)c1ccc(Nc2ncc(Cl)c(-c3ccc(Cl)s3)n2)cc1,"binding, competition with immobilised ligand",1 µM,69%
N[C@H]1CCN(c2nccc(-c3cnn4ncccc34)n2)C1,binding,1 µM,99%
COc1cnc(Nc2cccc(S(N)(=O)=O)c2)nc1N1CCN(c2ccccc2)CC1,"binding, competition with immobilised ligand",1 µM,100%
C[C@@H](c1cccc(C#N)c1)n1cc(Cl)cc(C(N)=O)c1=N,"cell-free assay, competition with immobilised ligand",1 µM,71%
O=C(c1ccc(Nc2ncc(Cl)c(-c3cc4ccccc4s3)n2)cc1)N1CCC(N2CCCC2)CC1,"binding, competition with immobilised ligand",1 µM,48%
Nc1ncc2c(n1)-c1c([nH]c3ccc(C#CC4CC4)cc13)CCCC2,"binding, competition with immobilised ligand",1 µM,93%
O=C(NCc1ncc(C(F)(F)F)cc1Cl)c1ccc2c(c1)C1(CCS(=O)(=O)CC1)[C@H](C1CC1)N2S(=O)(=O)c1ccc(F)cc1,"cell-free assay, competition with immobilised ligand",1 µM,100%
c1cnn2ncc(-c3ccnc(N4CCC45COC5)n3)c2c1,binding,1 µM,100%
CO[C@@H](C)c1c(Nc2ccc([C@@H](N(C)C(=O)C3CCS(=O)(=O)CC3)C(F)(F)F)cc2)cnc2cc(Cl)nn12,"cell-free assay, competition with immobilised ligand",1 µM,100%
CN(C)c1nccc(-c2cnn3ncccc23)n1,binding,1 µM,100%
Cc1c(NC(=O)c2cc(C(N)=O)nc3cc(F)ccc23)c(C(F)(F)F)nn1Cc1ccc(C#N)cc1,"cell-free assay, competition with immobilised ligand",1 µM,100%
O=C(Nc1c[nH]nc1C(=O)NC1CCNCC1)c1cc(F)cc(F)c1,"binding, competition with immobilised ligand",1 µM,100%
CCOC(=O)c1cc2cc(-c3cc(C(=O)NCc4ccc(C(=O)O)cc4)nn3C)ccc2[nH]1,"cell-free assay, competition with immobilised ligand",0.1 µM,87%
CNC(=O)[C@@H]1CC[C@@H](n2c(-c3ccc4cnccc4c3)nc3ccc(C(=O)NCc4cccc(C(N)=O)c4)cc32)C1,"binding, competition with immobilised ligand",1 µM,100%
CN(CCCC(F)(F)F)c1nccc(-c2cnn3ncccc23)n1,binding,1 µM,88%
CCCOc1ccc([C@@H]2[C@@H](C(=O)O)[C@H](c3ccc4c(c3)OCO4)CN2CC(=O)Nc2c(CC)cccc2CC)cc1,"cell-free assay, competition with immobilised ligand",1 µM,100%
Cc1cnn2ncc(-c3ccnc(N(C)C)n3)c2c1,binding,1 µM,95%
Cc1c(NC(=O)c2cc(C(N)=O)nc3cc(F)ccc23)c(C(F)(F)F)nn1Cc1ccc(C(C)(C)C)cc1,"cell-free assay, competition with immobilised ligand",1 µM,100%
